A selection: hits, their analogues and other compounds. The true share with any hit is near 2.2%.
Rtt109 HAT inh: blocks Candida albicans Rtt109/Vps75 acetyltransferase activity. Q5AAJ8. purified Rtt109/Vps75, ThioGlo CoA-SH fluorescence, 4 h. inhibition, % at 34.9 µM. 330,000 tested, 0.16% active;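 active = inhibition of at least 50% in every replicate; inconclusive = best replicate reaches 50% inhibition but some replicates fall short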
CDK5 inh: CDK5/p35 (human) kinase inhibition | Q00535+Q15078 | Recombinant CDK5/p35, ADP-Glo luminescence, 60 min | inhibition, % at 10 µM | 330,000 tested, 0.01% active;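 active = highest replicate inhibition of at least 50% and at least 75% of replicates reaching 50%; inconclusive = only one of the two criteria met; inactive = both criteria failed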;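 note: plate controls were DMSO neutral control for no effect and GW8510 at 10 µM for full effect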
Target sequence (Q00535 whole entry, looked up): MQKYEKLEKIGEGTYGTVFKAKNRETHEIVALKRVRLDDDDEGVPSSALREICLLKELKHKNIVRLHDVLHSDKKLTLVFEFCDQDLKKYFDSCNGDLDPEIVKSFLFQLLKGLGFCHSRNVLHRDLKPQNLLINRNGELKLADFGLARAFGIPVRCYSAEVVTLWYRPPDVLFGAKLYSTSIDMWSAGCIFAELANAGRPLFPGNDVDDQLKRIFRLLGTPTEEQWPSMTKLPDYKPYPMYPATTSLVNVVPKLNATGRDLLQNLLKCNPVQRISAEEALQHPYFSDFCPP
Target sequence (Q15078 whole entry, looked up): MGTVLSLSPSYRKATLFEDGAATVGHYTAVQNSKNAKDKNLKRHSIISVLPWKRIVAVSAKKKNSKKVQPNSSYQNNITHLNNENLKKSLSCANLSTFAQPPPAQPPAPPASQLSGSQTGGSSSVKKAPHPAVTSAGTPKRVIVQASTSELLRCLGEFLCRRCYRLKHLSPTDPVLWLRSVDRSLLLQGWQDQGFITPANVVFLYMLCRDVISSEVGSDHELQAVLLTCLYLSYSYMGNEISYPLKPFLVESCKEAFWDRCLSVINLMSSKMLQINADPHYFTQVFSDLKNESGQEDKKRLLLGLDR
CAL PDZ FP-1: inhibitors of human CAL PDZ peptide binding | Q9HD26 | 300,000 tested, 0.92% active | AID 602252 | inhibition, % at 24.9 µM | purified CAL PDZ, TMR-peptide fluorescence polarization, 1 h;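 active = mean inhibition of at least 30% with at least half of replicates also reaching 30%; inconclusive = no clear call, values can overlap the other calls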;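 note: 0% = DMSO neutral control and 100% = excess unlabeled competitor peptide PRC23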
Dyrk1A ADPGlo: blocks rat Dyrk1A kinase activity; 310,000 tested, 0.43% active; ADP-Glo luminescence, NFATc1 peptide; Q63470; AID 504441; inhibition, % at 12.5 µM; in the data active = inhibition above about 50%;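 note: plate controls were vehicle with enzyme for no effect and no enzyme for full effect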
CAL PDZ FP-2: human CAL PDZ-peptide interaction inhibition; AID 504414; 330,000 tested, 0.02% active; purified CAL PDZ, TMR-peptide fluorescence polarization, 1 h; inhibition, % at 20 µM; Q9HD26;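 active = highest replicate inhibition of at least 40%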;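 note: plate controls were DMSO neutral control wells for no effect and unlabeled competitor peptide control wells for full effect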
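Material: tagged CAL PDZ domain; buffer or medium: 25 mM sodium phosphate pH 7.4, 150 mM NaCl, TCEP, IgG, Thesit; compound dosing: single point, 20 µM; schedule: 1 h incubation at room temperature before polarization reading; measured by: FP readout, S and P plane fluorescence; read-out basis: percent inhibition from loss of millipolarization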
dFosB act-1: mouse delta FosB homodimer activation; 340,000 tested, 0.99% active; purified delta FosB, TAMRA-CDK5 oligo fluorescence polarization; percent of positive-control signal above neutral wells; activation, % at 25 µM; AID 493131;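 active = mean activation above about 17%, with every replicate also reaching it, limit read from the data, passing the limit was not always enough; inconclusive = only one of the two conditions met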
dFosB act-2: enhances mouse delta FosB homodimer binding to DNA; shares compounds with dFosB act-1; purified delta FosB, TAMRA-CDK5 oligo fluorescence polarization; normalised: neutral wells 0, positive control 100; activation, % at 24.9 µM; 2,400 tested, under 10 active;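 active = highest replicate activation at or above 34% and every replicate reaching that threshold; inconclusive = meets only one of the two criteria; inactive = meets neither criterion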;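 note: higher polarization means more probe DNA bound by delta FosB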
* marks the source's active call; other numbers are inactive results; ? = inconclusive; · = not tested or not shown.

SMILES	Rtt109 HAT inh	CDK5 inh	CAL PDZ FP-1	Dyrk1A ADPGlo	CAL PDZ FP-2	dFosB act-1	dFosB act-2
COCCCNC(=O)Cn1nnc(-c2ccc(NC(=O)c3ccc(F)cc3)cc2)n1	0	-4	-3	5	-3	35*	8
CC1CCN(S(=O)(=O)c2ccc(NC(=O)Cn3nnc(-c4ccccc4)n3)cc2)CC1	-2	0	-2	·	-1	?	·
COc1ccccc1C(=O)Nc1ccc(-c2nnn(CC(=O)NCc3ccco3)n2)cc1	8	2	-5	-7	-1	42*	7
CCOC(=O)CNc1cccc(C(F)(F)F)c1	-3	-1	·	-2	0	-4	·
Cc1ccc2c(c1)NC(=O)c1cc([N+](=O)[O-])ccc1O2	2	-5	·	2	-1	31*	2
O=C(c1cccc(S(=O)(=O)NCc2ccccc2)c1)N1CCN(c2ccccc2)CC1	11	0	2	·	-1	-3	·
Cc1cccc(NC(=O)Cn2c(C)c(C#N)c3ccccc32)c1C	3	0	-5	-3	-2	32*	0
COc1ccccc1N1CCN(C(=O)c2c(-c3c(F)cccc3Cl)noc2C)CC1	6	0	0	1	0	4	·
COc1cc2c(cc1OC)-c1cc3ccc4c(c3c[n+]1CC2)OCO4	2	-1	-9	16	1	38*	-22
Cc1ccccc1NC(=S)c1nc2ccccc2[nH]1	34	0	6	3	-1	-3	·
CC1CCCCN1S(=O)(=O)c1ccc(C(=O)N(CCCN(C)C)c2nc3ccc(Br)cc3s2)cc1 (stereo not given)	24	-1	-6	8	-4	12	·
Cc1c(Cl)cccc1NC(=O)c1ncn[nH]1	-1	-3	0	5	-3	0	·
CN(C)S(=O)(=O)c1ccc(N2CCOCC2)nc1	4	-1	·	3	0	2	·
CC(C)C[C@@H](CN1CCCC1CN1C(=S)NC[C@@H]1Cc1ccc(O)cc1)N1C[C@H](Cc2ccccc2)N(CC2CCCCCC2)C1=S (stereo not given in full)	-4	-1	-5	·	-1	45*	5
Cc1cc2oc(C(=O)Nc3nonc3C)c(C)c2cc1C	-7	1	2	-6	-2	20*	2
COc1ccc(CCNC(=O)CCn2c(SCC#N)nc3ccccc3c2=O)cc1OC	·	0	1	-1	-2	22*	1
CCOc1cc2[nH]c(=O)n(CCC(=O)NCCc3ccccc3)c(=O)c2cc1OCC	5	0	-5	-5	-1	6	·
O=C(c1ccc(Cl)cc1)c1cnc(-c2ccccc2)s1	8	-1	-4	-4	-2	-4	·
O=C(NCC1CCCO1)c1ccc2c(=O)n(Cc3cccc(Br)c3)c(=S)[nH]c2c1 (stereo not given)	1	2	9	-3	0	44*	-4
Cn1nnnc1NCc1cccc(Cl)c1Cl	-2	1	-1	11	-1	1	·
Cc1ccc(CN(C(=O)c2csnn2)C(C(=O)NC2CCCC2)c2cccnc2)cc1 (stereo not given)	-5	0	-3	3	-4	-12	·
Oc1ccccc1/C=N/n1c(COc2ccccc2)n[nH]c1=S	3	13	-4	33	-1	-8	·
NC(=O)Cn1cnc2c(nnn2-c2cccc(Cl)c2)c1=O	-5	-1	-7	-2	-1	-1	·
O=C(CCCC(=O)Nc1ccccc1Br)N/N=C/c1c(F)cccc1Cl	-4	-1	-5	-3	0	27*	5
N#Cc1cccc(NC(=O)c2cncn2-c2ccccc2)c1	6	2	-6	7	-3	5	·

Compound activity as filed in PubChem.
